# Assay outcomes: PubChem BioAssay, several laboratories
# CHOP inhibitor = inhibitors of CHOP promoter induction, primary screen, cell-based, unfolded protein response, luciferase reporter. inhibition, % at 10 µM. AID 2732, 2010. CHO-K1 CHOP-promoter luciferase, tunicamycin-induced, 15-18 h. 3.8% of 220,000 active;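 active = compounds that reduced the stress-induced luciferase reporter signal by more than about 70% of percent inhibition, limit read from the data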;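 also: 0% = tunicamycin plus vehicle and 100% = wells without tunicamycin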
# Lmaj promast = Leishmania major promastigote growth inhibition, primary screen; Leishmania major promastigotes, resazurin fluorescence viability; inhibition, % at 10 µM; 9% of 200,000 active; AID 1063, 2008;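 also: promastigotes grown with compound for 44 hours at 28 °C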
# PKD1 kinase inh = inhibitors of human PKD1 kinase, biochemical, fluorescence polarization; 0.056% of 200,000 active; AID 797, 2007; PKD1 kinase fluorescence polarization assay; inhibition, % (concentration not given with the values); Serine/threonine-protein kinase D1 (Homo sapiens), Q15139
# Arbovirus anti = antivirals against arbovirus infection, primary screen, cell-based, full library, 10K replicate subset | 0.37% of 200,000 active | inhibition, % at 10 µM | arbovirus infection cell-based antiviral screen | AID 1251, 2008; in the data active = inhibition above about 30%
# Wee1 stabilizer = Wee1 degradation inhibitors, primary screen, cell-based, HeLa, Wee1K328M-luciferase, luminescence; 1.2% of 220,000 active; HeLa Luc-Wee1K328M stability; 100% = proteasome inhibitor MG132 effect; reporter increase, % at 5 µM;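 active = activation above the mean of all tested compounds plus 3 SD, set per screening run, cut at about 8.8% in these data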;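 also: cells exposed to compound for 20 h before luminescence read; 0% = DMSO alone and 100% = MG132 at 30 µM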
# Rad51 HR inh = human RAD51 strand exchange inhibitors, primary screen, biochemical, fluorescence; 0.085% of 200,000 active; inhibition, % at 10 µM; hRad51 DNA strand exchange, fluorescence dequenching; DNA repair protein RAD51 homolog 1 (Homo sapiens), Q06609; AID 1385, 2008;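 active = inhibition above 40% at the single screening dose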;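 also: 0% = DMSO control wells and 100% = blanks with heterologous ssDNA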
#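 Material: human Rad51–ssDNA filaments; Probe or stimulus: labelled 47-mer dsDNA for strand exchange; Doses: single 10 µM dose; Incubation: 37 °C 15-min filament assembly, 30-min compound preincubation, 15-min exchange; Technique: FRET fluorescence dequenching, excitation 485 nm, emission 520 nm; Measure: Fluorescence-based percent inhibition, control- and blank-normalised; Benchmarks: plate control and blank wells.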
# Wee1 stab conf = Wee1 degradation inhibitors, confirmation, cell-based, HeLa, Wee1K328M-luciferase, luminescence, triplicate. shares compounds with Wee1 stabilizer. HeLa Luc-Wee1K328M degradation; vehicle 0%, proteasome-blocked wells 100%. activation, % at 5 µM. 4% of 1,100 active. AID 1410, 2008; in the data active = activation above about 8.9%
# Active calls of the source: *; . = no result given. The list is not random: actives were taken first. Their share in the collection is about 12%. Rule as the data show it, unless noted: active = inhibition above about 50%; inactive = the rest.
SMILES,CHOP inhibitor,Lmaj promast,PKD1 kinase inh,Arbovirus anti,Wee1 stabilizer,Rad51 HR inh,Wee1 stab conf
COc1ccc(C(=O)N/C(=C\c2cn(C)c3ccccc23)C(=O)OCC(C)C)cc1,28,-6,-18,-1,0,-3,.
COc1ccc(C(=O)NNC(=O)CN2CCC(n3nnc4cc(C(F)(F)F)ccc43)CC2)cc1,4,-8,1,1,-2,3,.
O=C(NCC1OCCCN1S(=O)(=O)c1cc(F)ccc1F)C(=O)NC1CCCCC1 (stereo unspecified),13,-4,-2,21,0,8,.
CCOC(=O)c1ccccc1NC(=O)CN(c1ccc(OCC)cc1)S(C)(=O)=O,6,27,5,-13,12*,-6,4
Cc1nc2sc(C(c3ccc(C(C)C)cc3)N3CCN(CCO)CC3)c(O)n2n1 (stereo unspecified),28,22,0,2,24*,-8,2
CCOC(=O)c1ccc(N2CCN(C(C)=O)CC2)c(NC(=O)c2cccnc2)c1,6,-3,6,-2,-2,1,.
COc1ccc(Cl)c2c1[nH]c1nc(SCc3cccnc3)nnc12,86*,0,0,-6,13*,2,-1
c1ccc2sc(NC3=NCN(CC4CCCO4)CN3)nc2c1 (stereo unspecified),-29,-3,-7,3,-1,-1,.
COc1nc(-c2ccncc2)nc2ccccc12,25,3,2,15,-2,2,.
CC(C)(C)c1ccc(/C=N/NC(=S)NCc2ccccc2)cc1,65,8,-9,-8,17*,-17,0
O=C(/C=C/c1ccccc1)c1ccc2c(c1)OCO2,-104,.,.,.,2,.,.
CCC1(c2ccc(F)cc2)NC(=O)N(CC(=O)Nc2ccc(C)c(S(=O)(=O)N3CCOCC3)c2)C1=O (stereo unspecified),-19,0,0,-7,-2,3,.
COc1ccc(-c2cc(-c3nnc(COC(=O)CC4CC5CCC4C5)o3)c3ccccc3n2)cc1OC (stereo unspecified),24,10,13,-6,1,19,.
Cc1nnc(NC(=O)Cn2cnc3c2c(=O)n(C)c(=O)n3C)s1,6,-6,3,-1,12*,-1,0
O=C(Cn1cnc2ccccc2c1=O)OCC(=O)c1ccc2c(c1)OCCO2,-23,-7,3,4,11*,-17,1
COc1ccccc1N1CCN(C2=Nc3cccc4cccc2c34)CC1,3,77*,-10,-10,15*,-10,2
CCN(CC)C(=O)CSc1nc(-c2cccs2)cc(-c2cccs2)c1C#N,-12,7,-8,-15,-2,-2,.
C=CCNC(=O)/C(=C/c1cccc([N+](=O)[O-])c1)NC(=O)c1ccco1,43,-7,-3,4,-1,.,.
CCOc1ccc(Cc2noc3c2C(=O)CCC3)cc1OCC,5,0,-1,7,17*,-11,2
S=c1[nH]nc(Nc2ccc(Cl)cc2)s1,3,.,.,.,15*,5,0
CC1=C(C(=O)OC2CCCCCC2)C(c2ccc(C)o2)C2=C(CCCC2=O)N1 (stereo unspecified),33,25,-8,-2,7,.,.
O=C(NCC1CCCO1)C(c1cccnc1)N(C(=O)Cc1cccs1)c1ccccc1 (stereo unspecified),-40,-4,-4,-5,17*,-3,1
Cc1ccc(NC(=O)COC(=O)CNC(=O)c2ccc(Br)cc2)c(C)c1,37,-6,-8,-1,14*,-4,1
CCOC(=O)c1c(C)[nH]c(C)c1C(=O)COC(=O)c1ccc(Cl)c(S(=O)(=O)NCc2ccccc2)c1,42,16,-7,-13,-2,-5,.
CCC(C)N(C(=O)COC(=O)CNC(=O)c1ccccc1F)C1CCS(=O)(=O)C1 (stereo unspecified),13,-2,-1,1,15*,-5,-1
CN(C)c1ccc(P(=O)(OC2CCCCC2)C(O)c2cccnc2)cc1 (stereo unspecified),4,-5,-1,17,12*,-3,4
